Source: PubChem BioAssay
Sampled rows, rich in hits. Any-hit rate of the full collection: about 2.2%.
miR122 inh: miR-122 inhibition in Huh7 cells | Huh7 miR-122 Renilla luciferase sensor, 48 h; neutral wells = 0, positive control = 100 | activation (reporter increase), % at 12.5 µM | hit rate 0.3% among 340,000;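 active means mean replicate activation score at least 90 and every replicate individually at or above 90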;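 further: higher luciferase means less miR-122 activity so hits act as miR-122 inhibitors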
FGF22 binding-1: binders of recombinant human FGF22 by thermal shift. Q9HCT0. SYPRO orange fluorescence; percent of sucrose octasulfate shift, DMSO zero. activity (Tm shift, normalised), % at 9.99 µM. hit rate 1.5% among 340,000. AID 651658;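 active means mean Tm shift, scaled 0 neutral to 100 positive control, at about 1.3% or above, every replicate too, limit read from the data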
Target sequence (Q9HCT0 whole entry, looked up): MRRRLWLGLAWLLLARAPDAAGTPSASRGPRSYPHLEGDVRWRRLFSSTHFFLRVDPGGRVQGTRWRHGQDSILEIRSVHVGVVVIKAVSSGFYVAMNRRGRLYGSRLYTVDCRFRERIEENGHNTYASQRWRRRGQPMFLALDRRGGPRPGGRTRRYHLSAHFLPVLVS
697 NFkB inh: inhibitors of the PMA/ionomycin-induced NF-kB reporter in 697 B cells; 697 B-cell NF-kB luciferase reporter, 16 h; inhibition, % at 4 µM; hit rate 0.33% among 330,000; AID 435022; in the data active means inhibition above about 35%
NR2E3 ag-1: agonists of human nuclear receptor NR2E3 | AID 2300 | inhibition of corepressor binding, % at 4.78 µM | Q9Y5X4 | hit rate 0.12% among 320,000 | GST-NR2E3/biotin-RetCOR TR-FRET, 1536-well;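 active means percent inhibition above the cutoff of mean plus 3 SD of all tested compounds, set per screening campaign, cut at about 20% in these data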;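 further: 0% = DMSO wells and 100% = biotin wells as full block of FRET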
Target sequence (Q9Y5X4 whole entry, looked up): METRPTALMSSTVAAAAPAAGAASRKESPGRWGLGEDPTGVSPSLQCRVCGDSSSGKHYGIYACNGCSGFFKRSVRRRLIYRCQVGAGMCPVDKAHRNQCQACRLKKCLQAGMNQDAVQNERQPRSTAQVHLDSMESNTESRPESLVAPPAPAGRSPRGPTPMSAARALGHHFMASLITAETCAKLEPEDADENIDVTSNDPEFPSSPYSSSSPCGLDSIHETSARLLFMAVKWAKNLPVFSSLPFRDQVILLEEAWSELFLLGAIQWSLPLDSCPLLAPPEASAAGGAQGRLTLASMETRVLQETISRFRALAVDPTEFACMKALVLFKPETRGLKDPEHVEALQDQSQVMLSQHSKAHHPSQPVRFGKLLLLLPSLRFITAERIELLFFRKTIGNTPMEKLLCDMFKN
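Test system: GST-NR2E3 and biotin-RetCOR proteins | Quantity: 1.35 nM GST-tagged NR2E3 final | Medium: Tris pH 7.5 | Also added: 7 nM biotin-RetCOR | Dosing: Compound at 4.8 µM, single dose | Timing: 5 h at 4 °C | Detection: Time-resolved FRET | Read-out basis: Percent inhibition | Benchmarks: Biotin wells as high control, 0.6% DMSO wells as low control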
Jurkat NFkB inh: inhibitors of the PMA/ionomycin-induced NF-kB reporter in Jurkat cells; PMA/ionomycin-induced NF-kB luciferase reporter, luminescence; inhibition, % at 4 µM; hit rate 0.53% among 330,000; in the data active means inhibition above about 50%
NR2E3 ag-2: agonists of human NR2E3 nuclear receptor; AID 602229; CHO-S Gal4-NCOR/VP16-NR2E3 two-hybrid, luciferase; inhibition of corepressor binding, % at 3.98 µM; hit rate 0.35% among 360,000;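 active means inhibition above the mean of all tested compounds plus 3 SD, cut at about 70% in these data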;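 further: 0% = DMSO with NR2E3 transfected cells and 100% = cells lacking NR2E3 construct; higher means lower luciferase signal from less NR2E3 corepressor binding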
FGF22 binding-2: binders of human FGF22 by thermal shift. shares compounds with FGF22 binding-1. recombinant FGF22 thermal shift, SYPRO orange fluorescence. thermal shift activity, °C (ΔTm) at 38 µM. hit rate 2% among 1,000;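 active means fitted rise in melting shift crosses a set limit at or below the top valid dose tested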
FGF22 TSA: FGF22 (human) binding by thermal shift; Thermal shift assay, SYPRO orange, melting temperature shift; shares compounds with FGF22 binding-1; Tm shift (activity), % at 38 µM; 50 tested, under 10 active;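 active means compounds whose fitted dose curve of melting temperature shift rises past a set threshold within the tested doses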
SYPRO no-protein: shows thermal shift signal without protein, FGF22 counter-screen; hit rate 2% among 1,000; compound-only SYPRO orange thermal shift counter-screen, no protein; shares compounds with FGF22 binding-1; AID 743019; AC50, µM (top dose mostly 38 µM);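 active means rising signal whose fitted curve reaches the 0.54 level within the top valid dose, showing a melting point, actives reach about 13 µM in these data; inactive means the rest, including activity in the opposite direction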; further: value is where the raw curve crosses a fixed level and not half-maximal
The depositor's hits bear a star; [ ] = dose if it differs, or a comment.

For c1ccc(Nc2nc(NCc3ccco3)c3ccccc3n2)cc1 the results were FGF22 binding-1 0, 697 NFkB inh -67, NR2E3 ag-1 -2, Jurkat NFkB inh -10 and NR2E3 ag-2 -17.
For COc1ccccc1NC(=O)N[C@@H]1CC[C@H](CCn2cc(-c3ccccc3OC)nn2)O[C@@H]1CO the results were FGF22 binding-1 1.3*, FGF22 binding-2 0.13 and SYPRO no-protein inactive.
Screening O=C(O)C1CCN(S(=O)(=O)Cc2ccccc2)CC1 returned miR122 inh -5, FGF22 binding-1 12*, 697 NFkB inh 18, NR2E3 ag-1 -2, Jurkat NFkB inh -4, NR2E3 ag-2 17, FGF22 binding-2 0.18 and SYPRO no-protein inactive.
C[C@H](CO)N1C[C@H](C)[C@H](CN(C)Cc2ccncc2)Oc2ncc(C3=CCCCC3)cc2C1=O was read as miR122 inh -7[16.7 µM] and FGF22 binding-1 0.
O=S(=O)(NC[C@H]1N[C@H](CO)[C@H]1c1ccccc1)c1ccccc1 was read as miR122 inh 0[16.7 µM], FGF22 binding-1 2.4*, FGF22 binding-2 0.14 and SYPRO no-protein inactive.
COc1ccc(NC(=O)Nc2ccc3c(c2)C(=O)N([C@@H](C)CO)C[C@H](C)[C@H](CN(C)Cc2ccc4c(c2)OCO4)O3)cc1 was read as miR122 inh -14[16.7 µM] and FGF22 binding-1 0.
For O=C(N/N=C/c1c[nH]c2ccccc12)c1cccc(Cl)c1 the results were miR122 inh 8, FGF22 binding-1 2.8*, 697 NFkB inh -15, NR2E3 ag-1 2, Jurkat NFkB inh -21, NR2E3 ag-2 -82, FGF22 TSA 0 and SYPRO no-protein inactive.
Screening CC(C)NC(=O)Nc1ccc2c(c1)C(=O)N([C@@H](C)CO)C[C@@H](C)[C@@H](CN(C)C(=O)Nc1ccccc1)OCCCC[C@@H](C)O2 returned miR122 inh 1[16.7 µM], FGF22 binding-1 28*, FGF22 binding-2 0.17 and SYPRO no-protein inactive.
For C/C=C/c1ccc2c(c1)O[C@H](CN(C)C(=O)C1CCCCC1)[C@H](C)CN([C@H](C)CO)S2(=O)=O the results were FGF22 binding-1 0.
For Cc1noc(C)c1S(=O)(=O)N(C)C[C@H]1Oc2ccc(NS(=O)(=O)c3cccs3)cc2C(=O)N([C@@H](C)CO)C[C@H]1C the results were miR122 inh 0[16.7 µM], FGF22 binding-1 2.1*, FGF22 binding-2 0.12 and SYPRO no-protein inactive.
Cc1ccc(/C(N)=N/OC(=O)c2ccc(F)cc2)cc1 was read as miR122 inh -3, 697 NFkB inh -100, NR2E3 ag-1 7, Jurkat NFkB inh -95 and NR2E3 ag-2 -67.
`C[C@@H]1CN([C@H](C)CO)C(=O)c2cc(N(C)C)ccc2O[C@@H]1CN(C)CC1CCCCC1` gave miR122 inh -1[16.7 µM], FGF22 binding-1 1.4*, FGF22 binding-2 0.27[42 µM] and SYPRO no-protein inactive.
Screening Oc1ccc2c(ccc3[nH]cnc32)c1 returned FGF22 binding-1 0, 697 NFkB inh -32, NR2E3 ag-1 -1, Jurkat NFkB inh -3 and NR2E3 ag-2 8.
COc1ccc(Nc2nnc(-c3ccncc3)s2)cc1Cl was read as miR122 inh -6, FGF22 binding-1 1.5*, 697 NFkB inh -22, NR2E3 ag-1 -2, Jurkat NFkB inh -14, NR2E3 ag-2 -15, FGF22 binding-2 0.061 and SYPRO no-protein inactive.
For O=C(N[C@@H]1C=C[C@@H](CC(=O)N2CCCCC2)O[C@@H]1CO)c1cccc(F)c1 the results were FGF22 binding-1 1.8*, FGF22 binding-2 -0.09[42 µM] and SYPRO no-protein inactive.
O=C(O)Cn1cc(/C=N/NC(=O)c2cc3cc(Br)ccc3o2)c2ccccc21 was read as FGF22 binding-1 1.4*, 697 NFkB inh 1, NR2E3 ag-1 4, Jurkat NFkB inh -7, NR2E3 ag-2 -2, FGF22 binding-2 -0.036 and SYPRO no-protein inactive.
Screening COC(=O)CN1C(=S)N(c2ccc(F)cc2)C(=O)C1CC(=O)Nc1ccccc1 (centres undefined) returned FGF22 binding-1 1.6*, 697 NFkB inh 6, NR2E3 ag-1 2, Jurkat NFkB inh 12, NR2E3 ag-2 1, FGF22 binding-2 0.007 and SYPRO no-protein inactive.
`O=c1nc(N/N=C/c2c[nH]c3ccccc23)cn[nH]1` gave FGF22 binding-1 0, 697 NFkB inh -116, NR2E3 ag-1 -1, Jurkat NFkB inh -64 and NR2E3 ag-2 -112.
`c1ccc(CNc2ncnc3c2cnn3-c2ccccc2)cc1` gave miR122 inh -4, 697 NFkB inh -103, NR2E3 ag-1 -4, Jurkat NFkB inh 26 and NR2E3 ag-2 -136.
For O=C(Nc1nc(-c2ccccn2)cs1)c1cccc(S(=O)(=O)N2CCOCC2)c1 the results were miR122 inh 31, FGF22 binding-1 1.5*, 697 NFkB inh -45, NR2E3 ag-1 2, Jurkat NFkB inh 10, NR2E3 ag-2 23, FGF22 binding-2 -0.095 and SYPRO no-protein inactive.
For Cn1cc([N+](=O)[O-])c(C(=O)Nc2ccc3nc(-c4ccccc4)[nH]c3c2)n1 the results were miR122 inh 8, FGF22 binding-1 15*, 697 NFkB inh -18, NR2E3 ag-1 -3, Jurkat NFkB inh -50, NR2E3 ag-2 -38, FGF22 binding-2 0.22 and SYPRO no-protein inactive.
Screening COc1ccc2c3c(n(C)c2c1)[C@H](CO)N(Cc1ccccc1)CC31CN(CC2CC2)C1 returned FGF22 binding-1 0.
`COc1cccc(NC(=O)N(C)C[C@@H]2Oc3ncc(C#Cc4ccccc4)cc3C(=O)N([C@H](C)CO)C[C@H]2C)c1` gave miR122 inh 2[16.7 µM] and FGF22 binding-1 0.
O=C(C[C@@H]1CC[C@H]2[C@@H](COC[C@H](O)CN2Cc2nccs2)O1)NCc1ccc(-c2ccccc2)cc1 was read as miR122 inh 5[16.7 µM] and FGF22 binding-1 0.
Screening CCCN1[C@@H]2c3ccc(-c4ccccc4F)c(=O)n3C[C@@H]2[C@@H](CO)[C@@H]1C(=O)NC1CCC1 returned miR122 inh 2[16.7 µM] and FGF22 binding-1 0.
For Fc1ccccc1Nc1n[nH]c(=S)s1 the results were FGF22 binding-1 1.6*, 697 NFkB inh -8, NR2E3 ag-1 5, Jurkat NFkB inh -10, NR2E3 ag-2 -32, FGF22 binding-2 -0.11 and SYPRO no-protein inactive.
